The values that follow come from ChEMBL document CHEMBL4190397, “Design and Synthesis of Novel and Selective Glycine Transporter-1 (GlyT1) Inhibitors with Memory Enhancing Properties” (J Med Chem, 2018).

Bounds are passed on as bounds.

The target of series [1] is Cytochrome P450 3A4 (Homo sapiens, UniProt P08684). Nature of the series: Inhibition of CYP3A4 in human liver microsomes using midazolam as substrate measured after 7 mins in presence of NADPH by LC-MS/MS analysis.
Series [2] is described as follows: Intrinsic clearance in human liver microsomes at 1 uM assessed per mg protein at 37 degC up to 60 mins in presence of NADPH by HPLC-MS analysis. The format is ADME, microsome. Particulars: read-out: CLH.
Series [3] can be described thus: Apparent permeability from basolateral to apical side in MDCK-MDR1 cells monolayer at 5 uM after 60 mins by LC-MS/MS analysis. Particulars: dog.
Series [4] deals with Cytochrome P450 2C19 (Homo sapiens, UniProt P33261). The series can be described thus: Inhibition of CYP2C19 in human liver microsomes using S-mephenytoin as substrate measured after 10 mins in presence of NADPH by LC-MS/MS analysis.
In series [5] the target is Cytochrome P450 2D6 (Homo sapiens, UniProt P10635). Nature of the series: Inhibition of CYP2D6 in human liver microsomes using dextromethorphan as substrate measured after 10 mins in presence of NADPH by LC-MS/MS analysis.
A short description of series [6]: Permeability of the compound at pH 7.4 at 100 uM after 60 mins by PAMPA-BBB assay.
Series [7] concerns the target Voltage-gated inwardly rectifying potassium channel KCNH2 (Homo sapiens, UniProt Q12809). The series can be described thus: Inhibition of human ERG expressed in CHO cells at 10 nM to 10 uM at holding potential of -80 mV measured after 5 mins by QPatch automated patch clamp electrophysiology method.
Series [8] can be described thus: Efflux ratio of apparent permeability from basolateral to apical over apical to basolateral side in MDCK-MDR1 cells at 5 uM after 60 mins by LC-MS/MS analysis. Particulars: dog.
A short description of series [9]: Apparent permeability from apical to basolateral side in MDCK-MDR1 cells monolayer at 5 uM after 60 mins by LC-MS/MS analysis. The conditions noted are these: dog.
Series [10] concerns Rattus norvegicus. The series can be described thus: In vivo inhibition of GlyT1 in Sprague-Dawley rat assessed as CSF glycine levels at 10 mg/kg, po administered as single dose measured after 90 mins by LC-MS/MS analysis relative to control. In kind it is functional. In short, it runs like this: (§1)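 Male Sprague-Dawley rats (300−400 g, n = 5), fed ad libitum, dosed orally at 10 mg/kg (10 mL/kg) in NMP/PEG400/water (10:50:40), with a vehicle group (n = 5) in each study. CSF (~100 µL) taken under anaesthesia at 90 min. Glycine derivatised with Marfey's reagent, 13C2-15N-glycine internal standard, LC-MS/MS in negative ion mode. Expressed as % of vehicle; 1-way ANOVA.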

Series [11] can be described thus: Ratio of free drug level in rat brain homogenate at 1 uM to IC50 for inhibition of GlyT1 in primary rat cortical neurons. The format is tissue-based.
Series [12] is described as follows: Free drug level in rat brain homogenate at 1 uM by LC-MS/MS based equilibrium dialysis. In kind it is ADME, tissue-based.
Series [13] can be described thus: Unbound fraction in rat brain homogenate at 1 uM by LC-MS/MS based equilibrium dialysis. In kind it is ADME, tissue-based. The method in brief:
(§2)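 Rat plasma or brain homogenate (1:6 in 0.1 M PBS pH 7.2) spiked to 1.0 µM, in triplicate. Rapid equilibrium dialysis (MWCO 8000) against PBS, shaken at 37 °C for 6 h. Matrix-matched samples quantified by LC-MS/MS. fu = receiver/donor concentration; brain value corrected for homogenate dilution.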

Series [14] in a line: Drug uptake in Sprague-Dawley rat CSF at 10 mg/kg, po after 90 mins by LC-MS/MS analysis. The format is ADME, organism-based, Cerebrospinal fluid. Particulars: read-out: Drug uptake. In short, it runs like this:
(§3)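 Male SD rats (n=5) given a single oral dose of 10 mg/kg in NMP/PEG400/water (10:50:40). Plasma, total brain and CSF compound concentrations measured 90 min after dosing.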

A short description of series [15]: Unbound fraction in rat plasma at 1 uM by LC-MS/MS based equilibrium dialysis. The format is ADME, cell-free. The method in brief:
as §2

A short description of series [16]: Drug uptake in Sprague-Dawley rat brain at 10 mg/kg, po after 90 mins by LC-MS/MS analysis. The format is ADME, organism-based. Particulars: read-out: Drug uptake. The method in brief: as §3
Series [17] concerns Rattus norvegicus. Nature of the series: In vivo inhibition of GlyT1 in Sprague-Dawley rat assessed as increase in CSF glycine levels at 10 mg/kg, po administered as single dose measured after 90 mins by LC-MS/MS analysis relative to control. In kind it is functional. Set-up: scale not given: the % may be the effect or the level left. The method in brief:
as §1

Series [18] in a line: Plasma concentration in Sprague-Dawley rat at 10 mg/kg, po after 90 mins by LC-MS/MS analysis. The format is ADME, organism-based. The method in brief:
as §3

Cytochrome P450 2C19, sequence (P33261 whole entry): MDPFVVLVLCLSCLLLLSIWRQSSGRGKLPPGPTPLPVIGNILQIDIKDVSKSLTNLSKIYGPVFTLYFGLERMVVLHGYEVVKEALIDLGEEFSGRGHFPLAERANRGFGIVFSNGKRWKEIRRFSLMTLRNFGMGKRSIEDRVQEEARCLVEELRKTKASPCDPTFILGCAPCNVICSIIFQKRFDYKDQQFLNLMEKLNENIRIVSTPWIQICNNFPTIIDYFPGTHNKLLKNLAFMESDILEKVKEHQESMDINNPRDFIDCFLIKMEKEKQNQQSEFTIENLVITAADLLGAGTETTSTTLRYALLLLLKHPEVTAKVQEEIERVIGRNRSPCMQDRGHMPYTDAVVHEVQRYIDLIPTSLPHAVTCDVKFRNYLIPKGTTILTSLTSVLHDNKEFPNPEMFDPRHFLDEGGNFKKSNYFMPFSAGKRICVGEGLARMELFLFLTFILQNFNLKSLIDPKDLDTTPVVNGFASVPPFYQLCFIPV
Cytochrome P450 2D6, sequence (P10635 whole entry): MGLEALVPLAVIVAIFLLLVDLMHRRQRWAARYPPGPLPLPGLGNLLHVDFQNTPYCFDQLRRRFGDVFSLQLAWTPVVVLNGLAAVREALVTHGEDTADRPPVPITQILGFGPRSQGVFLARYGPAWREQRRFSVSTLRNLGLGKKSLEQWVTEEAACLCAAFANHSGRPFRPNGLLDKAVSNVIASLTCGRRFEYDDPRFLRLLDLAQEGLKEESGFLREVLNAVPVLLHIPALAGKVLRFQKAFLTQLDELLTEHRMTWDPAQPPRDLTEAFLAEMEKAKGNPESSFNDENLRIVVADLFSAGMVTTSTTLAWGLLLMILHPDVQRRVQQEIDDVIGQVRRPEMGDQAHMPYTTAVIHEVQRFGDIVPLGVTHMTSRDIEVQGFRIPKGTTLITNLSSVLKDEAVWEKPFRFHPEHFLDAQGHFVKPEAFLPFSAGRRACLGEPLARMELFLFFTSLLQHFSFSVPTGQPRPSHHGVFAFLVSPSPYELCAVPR
Voltage-gated inwardly rectifying potassium channel KCNH2, sequence (Q12809 whole entry): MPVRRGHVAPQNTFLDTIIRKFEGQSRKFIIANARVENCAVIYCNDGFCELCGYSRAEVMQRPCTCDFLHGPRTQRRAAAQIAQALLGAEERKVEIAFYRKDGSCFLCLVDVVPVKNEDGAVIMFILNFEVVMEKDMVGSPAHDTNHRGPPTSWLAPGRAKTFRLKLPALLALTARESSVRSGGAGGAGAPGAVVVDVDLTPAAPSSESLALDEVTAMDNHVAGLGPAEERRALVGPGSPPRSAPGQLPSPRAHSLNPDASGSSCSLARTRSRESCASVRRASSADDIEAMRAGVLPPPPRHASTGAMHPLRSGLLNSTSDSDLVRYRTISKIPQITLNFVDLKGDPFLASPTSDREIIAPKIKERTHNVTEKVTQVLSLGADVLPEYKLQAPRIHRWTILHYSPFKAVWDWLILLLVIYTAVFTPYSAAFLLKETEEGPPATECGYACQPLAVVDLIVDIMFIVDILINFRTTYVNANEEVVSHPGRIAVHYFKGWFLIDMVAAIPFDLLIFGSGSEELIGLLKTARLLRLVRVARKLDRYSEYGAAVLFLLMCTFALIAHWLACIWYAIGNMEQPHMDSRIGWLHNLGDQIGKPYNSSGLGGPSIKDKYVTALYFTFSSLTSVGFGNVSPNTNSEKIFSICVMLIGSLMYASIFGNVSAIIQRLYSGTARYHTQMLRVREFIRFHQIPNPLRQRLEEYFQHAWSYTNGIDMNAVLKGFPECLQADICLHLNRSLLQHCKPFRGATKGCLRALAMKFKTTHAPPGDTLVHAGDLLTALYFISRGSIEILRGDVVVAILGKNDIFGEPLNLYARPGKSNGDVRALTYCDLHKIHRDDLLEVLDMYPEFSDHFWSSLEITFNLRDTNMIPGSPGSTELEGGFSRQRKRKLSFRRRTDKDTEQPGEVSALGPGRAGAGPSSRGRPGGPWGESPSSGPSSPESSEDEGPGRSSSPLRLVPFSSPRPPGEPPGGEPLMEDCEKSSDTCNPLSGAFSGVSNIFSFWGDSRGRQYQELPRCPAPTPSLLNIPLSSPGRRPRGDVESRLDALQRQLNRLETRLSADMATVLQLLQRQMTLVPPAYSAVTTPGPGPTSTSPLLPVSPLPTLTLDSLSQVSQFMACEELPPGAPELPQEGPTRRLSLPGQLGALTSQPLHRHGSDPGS
Cytochrome P450 3A4, sequence (P08684 whole entry): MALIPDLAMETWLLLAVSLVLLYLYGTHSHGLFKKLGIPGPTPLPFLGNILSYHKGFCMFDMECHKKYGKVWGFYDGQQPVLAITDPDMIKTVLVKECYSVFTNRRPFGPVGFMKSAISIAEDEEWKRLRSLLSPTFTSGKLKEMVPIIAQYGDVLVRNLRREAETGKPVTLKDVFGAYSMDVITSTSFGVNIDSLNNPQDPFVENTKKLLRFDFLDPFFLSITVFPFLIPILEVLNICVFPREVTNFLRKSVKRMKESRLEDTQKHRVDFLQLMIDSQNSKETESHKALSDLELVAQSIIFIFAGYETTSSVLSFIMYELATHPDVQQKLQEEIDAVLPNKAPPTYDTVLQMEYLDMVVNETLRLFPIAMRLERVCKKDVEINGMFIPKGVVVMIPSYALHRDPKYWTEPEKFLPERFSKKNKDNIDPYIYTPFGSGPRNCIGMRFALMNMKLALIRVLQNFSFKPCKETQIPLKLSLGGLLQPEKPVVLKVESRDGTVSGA

Take `C[C@H](Oc1ccc(C#N)cc1C(=O)N1Cc2cn(-c3ccccc3F)nc2C1)C(F)(F)F`: the IC50 in series [1], in series [4], in series [5] and in series [7] was > 10 µM throughout. Also, the microsomal CLint at 1 µM in series [2] turned out to be 13.5 µL/min/mg. In addition, in series [3], the Papp B→A at 1 h, 5 µM amounted to 617 nm/s. In addition, in series [6], the Papp at 1 h, 100 µM was > 100 nm/s. In series [8], the efflux ratio at 1 h, 5 µM amounted to 1.1. Further, in series [9], the Papp A→B at 1 h, 5 µM came to 574 nm/s.

As to `CS(=O)(=O)c1ccc(OCC2CC2)c(C(=O)N2Cc3cn(-c4ccccc4F)nc3C2)c1`, the Activity is 7.6 µM in [10] and 110% in [17]. Also, the IC50 is > 10 µM in series [1], > 10 µM in [4], > 10 µM in [5] and 9.9 µM in series [7]. Further, the Ratio in series [11] came out at 0.37. For the same molecule, in series [12], the “Drug uptake(free)” value is 10.3 nM. Further, in [2], the microsomal CLint at 1 µM worked out at 0.3 µL/min/mg. Also, the fraction unbound at 1 µM was determined as 0.017 in [13] and 0.047 in series [15]. Moreover, in [3], the Papp B→A at 1 h, 5 µM is 589 nm/s. Moreover, the concentration at […] in series [14] stood at 0.026 µM; in series [16], 0.605 µM; in [18], 2.14 µM. The molecule further displayed a Papp at 1 h, 100 µM in series [6] of 779 nm/s. Besides, in series [8], the efflux ratio at 1 h, 5 µM was 2.4. Besides, the Papp A→B at 1 h, 5 µM in series [9] stood at 246 nm/s.
